This note sets out measurements from paper PMC3920952 (Cell Death & Disease, 2013).

Series [1] in a line: Particle size by dynamic light scattering. In kind it is physicochemical. The conditions noted are these: PBS pH 7.4, 25 °C. In short, it runs like this: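 Test peptide at 60 μM in PBS, pH 7.4, at 25 °C was filtered and degassed, then scanned in a 1-mm path quartz cuvette. 90° light scattering was recorded for 3 min. Particle radius was derived by CONTIN analysis of the DLS data.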

The test system of a further series is K562 cells. In words: Trypan blue exclusion assay. In kind it is cell-based. The note with it: 20 μM, 15-min treatment. In short, it runs like this:
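K562 cells were exposed to 20 μM test peptide or TAT in medium with 0.5% FBS, either over a time course (minutes) or for 18 h. Cells in suspension were mixed 1:1 with 0.4% Trypan blue. Viable (dye-negative) cells were counted on an automated cell counter. Values are mean ± S.D.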

Series [2] has as its system Jurkat cells. The series is described as follows: Trypan blue exclusion assay. In kind it is cell-based. In short, it runs like this:
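Jurkat cells cultured in 96-well plates and treated with TAT or test peptide overnight (10–15 μM range). In the caspase-inhibitor arm, cells were preincubated 30 min with zVAD-fmk or vehicle, then treated 17 h (TAT 10 μM). Suspended cells were mixed 1:1 with 0.4% Trypan blue, and viable cells were counted on a TC10 automated counter.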

Series [3] has as its system Jurkat cells. In words: ATP-based cell viability assay. In short, it runs like this: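 Jurkat cells (RPMI, 10% FBS, 1.5 mmol/l L-glutamine) seeded in half-surface 96-well plates. Treated overnight/18 h with test peptide, TAT-only peptide or vehicle under low serum (0.5–5% FBS). Single-concentration runs used 15 μM. ATP measured by CellTiter-Glo luminescence and expressed as % of vehicle-treated control. Single-concentration values are mean ± S.D. of four independent experiments.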

Series [4] in a line: Tolerability in xenograft-bearing mice. Format: in vivo, nu/nu mice. The note with it: mice treated for 18 days, 2.0 and 8.0 mg/kg daily i.p. The gist of the method:
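HCT116 cells (1×10^6) injected s.c. into the right flank of 7–8-week-old female nu/nu mice. After 1 week, mice were randomized into four groups of eight. Groups received daily i.p. test peptide (2.0 or 8.0 mg/kg) or TAT (1.3 or 5.3 mg/kg) for 18 days. Body weight was monitored. Liver, brain, heart, lung and spleen sections were assessed by H&E staining.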

The test system of series [5] is Jurkat cells. The series is described as follows: Cell death by propidium iodide staining and flow cytometry. The conditions noted are these: 15 μM, 18 h, 0.5% FBS; mean of three independent experiments. Format: cell-based. The gist of the method: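 Cells seeded at 4×10^5/ml in medium with 0.5% FBS and exposed for 18 h to TAT-fused truncated test peptides (15 μM) or TAT alone. Cells were washed in PBS and resuspended in PI solution (50 μg/ml PI, 0.1% sodium citrate, 0.1% Triton X-100). Flow cytometry gave the sub-G1 fraction. Mean ± S.D. of three independent experiments; two-tailed Student's t-test versus TAT.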
For orientation: A flow cytometer gives signals particle by particle.

Consider YGRKKRRQRRR [TAT, reference compound], for which, in series [1], the “self-assembly into micelles in aqueous solution (DLS)” value is listed as “does not”. Further, the Trypan blue-negative cells with K562 cells turned out to be 83%; in the series with Jurkat cells [2] (20 μM, 15-min treatment) it was 75.2%. Also, the “cells excluding Trypan blue” value with Jurkat cells [2] (10 μM TAT, 17 h, no zVAD-fmk) worked out at 78%. Also, the “cell death (Trypan blue exclusion)” value in the series on Jurkat cells [2] (10 μM, 17 h) was “did not induce cell death”.

Consider YGRKKRRQRRRREADFFWSLCTADMS [killerFLIP], for which, in the series on Jurkat cells [3] (overnight treatment, various concentrations, low serum (0.5–5% FBS)), the “effect on cell viability (relative ATP levels)” value is given as “concentration-dependent decrease in cell viability”. Besides, the tolerability entry in series [4] is recorded as “generally well tolerated”. Also, the “cell death, share of Jurkat cells (Trypan blue exclusion)” value with Jurkat cells [2] (10–15 μM, overnight) was roughly 50%.

With CTADMS [killerFLIP-C], the “cell death (PI staining)” value in the series on Jurkat cells [5] stood at 14.6%.

For the molecule FALFCTSW [scrambled killerFLIP-E], the “relative ATP levels compared with vehicle-treated cells” value with Jurkat cells [3] (18 h, comparison with scrambled variant (Figure 4c), concentration not given) is listed as 12.7%.

B1: HGS-ETR2: agonistic anti-TRAIL-R2 antibody used as a positive control for apoptotic cell death (antibody, chains of the INN, looked up, V domains shown)
VH: EVQLVQSGGGVERPGGSLRLSCAASGFTFDDYGMSWVRQAPGKGLEWVSGINWNGGSTGYADSVKGRVTISRDNAKNSLYLQMNSLRAEDTAVYYCAKILGAGRGWYFDLWGKGTTVTVSS
VL: SSELTQDPAVSVALGQTVRITCQGDSLRSYYASWYQQKPGQAPVLVIYGKNNRPSGIPDRFSGSSSGNTASLTITGAQAEDEADYYCNSRDSSGNHVVFGGGTKLTVL
Regarding B1, the Trypan blue-negative cells was 70% in the series with Jurkat cells [2] (HGS-ETR2 1 μg/ml, 17 h, after 30 min pre-treatment with 20 μM zVAD-fmk) and 11% in the series on Jurkat cells [2] (HGS-ETR2 1 μg/ml, 17 h, no zVAD-fmk).
